Laboratory results published in the EternaBench riboswitch data.

System: MS2 coat protein
Test: apparent Kd, MS2 coat protein; higher = weaker binding; RNA-MaP array; FMN 200 µM where present
Outline: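 Designs were transcribed by stalled E. coli RNA polymerase on Illumina sequencing-chip clusters. They were titrated with SNAP-549-labelled MS2 coat protein from 0.7 or 1.5 nM, doubling to 3 µM, in 100 mM Tris-HCl pH 7.5, 80 mM KCl, 4 mM MgCl2, BSA, DTT, yeast tRNA and Tween-20, without and then with constant ligand. The apparent Kd is the median of filtered per-cluster fits after normalisation of green signal to red-channel RNA signal and control-cluster median Fmax.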

[1] = designed as: ON switch for flavin mononucleotide, no ligand
[2] = ligand present: flavin mononucleotide, designed as: ON switch for flavin mononucleotide
[3] = designed as: OFF switch for flavin mononucleotide, no ligand
[4] = ligand present: flavin mononucleotide, designed as: OFF switch for flavin mononucleotide

| Sequence | apparent Kd [1] [nM] | apparent Kd [2] [nM] | apparent Kd [3] [nM] | apparent Kd [4] [nM] |
| --- | --- | --- | --- | --- |
| GGGUACAUCGGAGGAUAUCAUGUAACUACAUGAGGAUCACCCAUGUCGAUGGAGACAUCGGAGAUUGAGAAGGCCGAUGUACCG | 261 | 10.1 | – | – |
| UCGAGGUCAGGAUAUACAUGAGGAUCACCCAUGUGGAAGUAAGGUAGGAGAAGAGUAGGUAGAAGGGACGAGAG | – | – | 42.6 | 35.7 |
| CAGUACUGAGGAUAUACAUGAGGAUCACCCAUGUGCUCGAAGUAGGAUACUACUAUUAGUAGAAGGCAGUACUG | – | – | 16.1 | 76.8 |
| AUUUAUGGCCAGAAGGACAUGAGGAUCACCCAUGUAGGAUAUGGACGAUUUUACUCGGCGGUUUGUUUAGGAAGCACCGGCGGU | 8 | 6.32 | – | – |
| CGCUAGUCAGGAUAUACGAACAUGUCAAAAGACGUGAAGGGACAUGAGGAUCACCCAUGUAGAAGGGACUAGCG | – | – | 36.8 | 206 |
| AGAGCCUCGUGAGGAUAUACAUGAGGAUCACCCAUGUAAUAAGAUCAACGGAGGAAACUCCGAAUGUAGAAGGCACGAGGCUCA | – | – | 37.2 | 423 |
| AGAAUGAUGUCAGGAUAUGACGCUGAGAGCACGUCAGAAGGGACAUGAGGAUCACCCAUGUCGGGCUAAUGAAGCUAUGGCACU | – | – | 8.86 | 11.7 |
| ACUGACAUGAGGAUCACCCAUGUCUUGAAUAGGUCAAAUUCACAGGAUAUGCACUUGGACAGGGUGCAGAAGGGUGAUGCAAUG | 57 | 12.2 | – | – |
| CACGCAUGUGGAGGAUAUGCAGUUAACAUAAGCGCAGAAGGCCACAUGAGGAUCACCCAUGUCCAGCAUUAGCUGAUGUUGAUC | – | – | 385 | 195 |
| UUUAUAAAUUAGAAGGCGUGAUGAAUUACAAUAGACAUGAGGAUCACCCAUGUGUAUUCAUGUCAUGAGGAUAUAGUCAUAUAU | 47.2 | 19.4 | – | – |
| UUAACAUGAGGAUCACCCAUGUAUAGAUCGGUUAAUAGAAGUGAGGAUAUGCUUAAAAUAAGGUAGCAGAAGGCACUGGGUACU | 24.2 | 28.7 | – | – |
| GGAGCUCACAUUAACAUGAGGAUCACCCAUGUCUCUUGACAUGAGGAUAUGGAUCCUAAUUGGAUCCAGAAGGCAUGGAGCUCC | 1650 | 108 | – | – |
| GCGGGAGGAGGAUAUACAAUCGUGUGACCCGGACCCUAUGGACAUGAGGAUCACCCAUGUAGAAGGUUUCCCUU | – | – | 112 | 568 |
| GCCAAUACCGAGGAUAUCCUGAAGCACAUAUCUGGAGAAGGCGGUACAUGAGGAUCACCCAUGUGCUCGUGAGA | – | – | 21.6 | 33 |
| UUAACAUGAGGAUCACCCAUGUAAAGAACGGUUAAUUAAAGUGAGGAUAUACAAAAUUUUAUAUUGUAGAAGGCACUGGGUACA | – | 22.9 | – | – |
| ACUAUACGAGGAUAUGCUGUCAGUACUCCGAGGUUAGUUUGACAUGAGGAUCACCCAUGUAGAAGGCGUUUACU | – | – | 24.8 | 22.2 |
| GGCUAGUGAGGAUAUACGUGCACUCCUCAGUCGCCAGUCGGACAUGAGGAUCACCCAUGUAGAAGGUAUCGGCA | – | – | 27.8 | 30.2 |
| UGUCGGAGCAGAGGAUAUUACAUGAGGAUCACCCAUGUAUGAACCAAUAGCUGGAAAUAGCAAUGUAAGAAGGCUGCUCCGACA | – | – | 15.8 | 168 |
| AGUGCCUCGAGAGGAUAUUACAUGAGGAUCACCCAUGUAACAGAGGUGGAAACACCUCUGAAAUGUAAGAAGGCUCGAGGCACA | – | – | 19.2 | 31.2 |

| Sequence | apparent Kd [1] [nM] | apparent Kd [2] [nM] | apparent Kd [3] [nM] | apparent Kd [4] [nM] |
| --- | --- | --- | --- | --- |
| CCUCUACAUGAGGAUCACCCAUGUGAGGAUAUCUCGGAGCAGCCACUUAAGGCGCUCCAGAGAAGGCACGUGUA | – | – | 19.6 | 28.8 |
| GACAUCGCAGGAUAUUAUUGUUUGUACAUGAGGAUCACCCAUGUUAAUUGGGUUAGUGUUUAAGAAGGGCGGUGUC | – | – | 1340 | 901 |
| AAUAACAGAGGAUAUACUGUUUUAUGUGUUUAUUAUUUUAAACAUGAGGAUCACCCAUGUAGAAGGCUGAAUAA | – | – | 42.6 | 42.8 |
| GAUAAAGGAGUAGGAUAUGCACAUGGUAGGCUUAUCUUUAUGGCGACAUGAGGAUCACCCAUGUUGCAGAAGGGCUUCCCAUUG | – | – | 34 | 25.9 |
| GUACUGUAGUGAGGAUAUACGAGAACGAUAGUUCGGCGAUCCAAUUAUACAUGAGGAUCACCCAUGUAGAAGGCACUUCAGUAC | – | – | 10.8 | 30.6 |
| AAUAACAGAGGAUAUACUGUUUUAUGUGUUUAUUGUUUUGAACAUGAGGAUCACCCAUGUAGAAGGCUGAGUAA | – | – | 27.8 | 28.2 |
| GGUGUGAGGCAGGAUAUGCUAUAUGUAAGUAAUGCAGAAGGGUCUACAUGAGGAUCACCCAUGUGUGCGGUAGA | – | – | 105 | 311 |
| ACUAAUUAGUGAGGAUAUACAUAAUUUAUAACUGUAGAAGGCACAAACCUCAAUACAUGAGGAUCACCCAUGUGGUAUAUAAAU | – | – | 244 | 434 |
| CUAUGAACGAUAGGAUAUACUGAGGUUGAGUGGGUAGAAGGAUCGAUAGUGUAGAAGACAUGAGGAUCACCCAUGUUAUGGAUU | 505 | 318 | – | – |
| UGGGCCUCGUGAGGAUAUACAUGAGGAUCACCCAUGUAAUAAAGUGAACGGAGGAAACUCCGAAUGUAGAAGGCACGAGGCUCA | – | – | 19.5 | 147 |
| UUAUUAUAUGUAGGAUAUGCAUAUUGUUGUUAUGCAGAAGGACAUGAGGAUCACCCAUGUAUAUUAUUGUUAUAUAUUGUAUAU | – | – | 24.6 | 30.5 |
| GCCUCACAUGAGGAUCACCCAUGUCAGGAUAUACCCAUCCGGCGCAAUUGCAGCCGUAGUAGAAGGGACAUGCA | – | – | 21.2 | 45.8 |
| GCCGUGUUAGGAUAUUAAAGACCUGCGCCGAGCGCAGGAAGUAAGAAGGAACAUGAGGAUCACCCAUGUGUCCG | – | – | 18.1 | 16.1 |
| GGACCGCGCAGAGUUGGCGGUCGGCAGGAUAUGACAUGAGGAUCACCCAUGUGAACUCCAUUGGGUCAGAAGGGCCACGACACA | – | – | 22.4 | 107 |
| GCAAUAGCAUGAGGAUAUGCUGGAGUUUAGACAGCAGAAGGCAUGUCAUAAGACAUGAGGAUCACCCAUGUAGUUACAAUGGCA | 26.9 | 11.3 | – | – |
| GCCGAAAAUGUGAGGAUAUACCUAUGGAUACAUAGGUAGAAGGCACAUGAGGAUCACCCAUGUUCCUCAUCGGC | – | – | 114 | 435 |
| CGUGCGUAUGUGAGGAUAUGCUGGUCCUUGGAUCAGCAGAAGGCACAUGAGGAUCACCCAUGUGGUGUCGUACC | – | – | 262 | 44.1 |
| CAGGUAGCUACAGGAUAUACACAGCUCAGUAAACUGAGCAAAAGAUCUACAUGAGGAUCACCCAUGUAGAAGGGUAGCUGCCUG | – | – | 17.1 | 18.2 |
| UUGGUACAUGAGGAUCACCCAUGUGGGUCGGUCGCAGGAUAUGCCCGUGGGCGCUUGCGGGCAGAAGGGUGCCGUA | 392 | 102 | – | – |

| Sequence | apparent Kd [1] [nM] | apparent Kd [2] [nM] | apparent Kd [3] [nM] | apparent Kd [4] [nM] |
| --- | --- | --- | --- | --- |
| GCCAUCGCGUGAGGAUAUGCUCCGGUUUCCGGAGCAGAAGGCAUGUCAUAAGACAUGAGGAUCACCCAUGUAGUUAAGAUGGCA | 238 | 9.79 | – | – |
| CGAUCGUGUAGAGGAUAUGUUAAACAUGAGGAUCACCCAUGUAAGGUAGAAAUUUUUAUUAACAUACAGAAGGCUACACGAUCG | – | – | 8.08 | 5.66 |
| AAUAGUUCCGAGGAUAUAUCUCCACCGUGGGUGGUAGAAGGCGGGACAUGAGGAUCACCCAUGUACAAAUUCUC | – | – | 75.2 | 98.1 |
| CGAUAUACGACGGACGGAAACGUACAUGAGGAUCACCCAUGUAGAAGGCGAUCCGCAACGCGGAUUGAGGAUAUAUAGUAUACA | – | – | 20.7 | 14.6 |
| GGUGUCAUCGAGAAGGCCUCAACAUGAGGAUCACCCAUGUUGUAAUAUGGGAGGAUAUCGAUGAUACAGCUACGUUUCGUAGCC | 20.7 | 6.23 | – | – |
| UUGUGGGAGCAGGAUAUCUUAUUUUUUUUUUGUGGAGAAGGGCUGACAUGAGGAUCACCCAUGUGGUCCUAGAU | – | – | 28.2 | 27.9 |
| CGAGGUGGAGUGAGGAUAUCGUGUUCGAAAGAACGUGAGAAGGCACAUGAGGAUCACCCAUGUGAUCCUGCUCG | – | – | 105 | 360 |
| UUAUGGUUCAAGAAGGAUGUAUUUGACUUGUACAUAGGAUAUUGUUAUAUUGUUAAUUAUUGUAACAUGAGGAUCACCCAUGUA | 7.84 | 7.77 | – | – |
| GUGGUACAUGAGGAUCACCCAUGUAAGGAUAUAGUCGUCUGGUGGUCUCGGGUGGUGGCUAGAAGGUGCGUGCG | – | – | 189 | 177 |
| UUAAAUCAUGUAGGAUAUGCAUGGCGAAGCUACGCAGAAGGACAUGAGGAUCACCCAUGUUAUAGCUACCCAGAACGGUGGCAA | – | – | 75.5 | 267 |
| UUUAUUUUGCAAGGAUAUGUUUAAUUUUAGUUUCCUUACACAUGAGGAUCACCCAUGUUAUACUUACAGAAGGUGCAUAAUUUU | – | – | 173 | 94.6 |
| GUGCGGUAGGAGAAGGACGGAGGCUUCUUUUCAUACAUGAGGAUCACCCAUGUAGGAUAUCCUACCUCACGCGGCCUACUACAG | – | – | 8.74 | 7.7 |
| UUAUUUAUGUAAGGAUAUCGAUUAUAUACACAUCCGACAUGAGGAUCACCCAUGUUUUAUUUUUUCGAGAAGGUACAUUGUCGG | 76.5 | 74.7 | – | – |
| CGGCACCAAGGAUAUACAUGAGGAUCACCCAUGUUUUUUGGGCCCUUAAAAUCUACGUGUAGAAGGUGGGUCGA | – | – | 49.9 | 56.9 |
| GUUUAGUGAGGAUAUGUGGCGUGGAUCGAGCGCGGUCUGCUACAGAAGGCACAUGAGGAUCACCCAUGUUUCUC | – | – | 166 | 329 |
| AUCGGGAGAGGAUAUACAUGAGGAUCACCCAUGUUGGGAACAUCGGUUUGUUAGUUUCGUAGAAGGCUCGGGCG | – | – | 45.5 | 59.6 |
| UCAUUAGCGGGCGGAUCGGUUGGACAUGAGGAUCACCCAUGUAGAAGGACCGGUGGAUUCCGGCGGUAGGAUAUACAUUUGGUG | – | – | 12.7 | 19.8 |
| GGUGCGUGUAAAGGAUAUAUGUACUGAGAGGACAUAGAAGGUUACAUGAGGAUCACCCAUGUAGGAAGCGAAAGUUAUCACGUG | – | – | 11.7 | 25.3 |
